The list is not random: actives were taken first. Their share in the collection is about 3.3%.
HIV Rev-RRE inh – disrupts HIV-1 Rev binding to RRE RNA | P05866 | Rev peptide-RRE RNA binding, FRET | inhibition, % at 8 µM | actives 0.79% (n = 97,000) | AID 704;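 active = inhibition above the screen-wide mean plus 3 SD, cut at about 35% in these data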;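 also: 0% = median DMSO wells and 100% = median Neomycin B control wells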
Target sequence (P05866 whole entry, looked up): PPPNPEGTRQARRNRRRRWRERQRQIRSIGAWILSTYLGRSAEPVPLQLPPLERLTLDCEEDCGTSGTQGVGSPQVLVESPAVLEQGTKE
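Assay system: labelled RRE RNA duplex and labelled Rev peptide / Medium: HEPES pH 7.5 salt buffer with EDTA / Reagent: labelled Rev peptide / Schedule: 5 + 15 min at 25 °C / Signal: FRET, excitation 480 nm, emission 540 nm donor and 671 nm acceptor / Benchmarks: DMSO and neomycin B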
IL1B cytotox – toxic to HUVEC cells under IL-1B stimulation. HUVEC cell count loss, Hoechst imaging, IL-1B stimulated. cell count reduction, % at 2 µM. actives 0.41% (n = 94,000). AID 845;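 active = cell count reduction more than 3 SD above the screen-wide mean, cut at about 70% in these data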;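 also: normalized per plate to untreated control cells as the no-loss baseline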
Measles CPE – protection of cells from measles virus. Measles virus-infected cells, CPE protection, absorbance. protection (pct of control), % at 4 µM. AID 841. actives 1.5% (n = 140,000); in the data active = protection mostly above about 24%, no sharp cut-off; inactive = mostly below about 26%
IL1B NFkB inh – blocks IL-1B driven NFkB nuclear translocation in HUVEC cells. HUVEC IL-1B NFkB p65 nuclear translocation imaging. AID 796. actives 0.43% (n = 94,000). inhibition, % at 2 µM;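 active = inhibition above about 30% together with a positive call from visual inspection of the well image, limit read from the data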;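 also: nuclear over cytoplasmic p65 intensity ratio measured by imaging; 0% = IL-1B stimulated DMSO wells and 100% = unstimulated DMSO wells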
IL1B NFkB pot – enhances IL-1B driven NFkB nuclear translocation | activation, % at 2 µM | actives 0.3% (n = 94,000) | HUVEC IL-1B NFkB p65 nuclear translocation imaging;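 active = activation above 40%, about the mean plus 3 SD, also judged a hit on visual image review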;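 also: percent activation is computed from the nuclear over cytoplasmic p65 intensity ratio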
FAK inh – inhibitors of human focal adhesion kinase; Q05397; biochemical FAK kinase activity assay; inhibition, %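 (tested at 7 µM)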; actives 0.84% (n = 97,000); AID 727; in the data active = inhibition above about 19%;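 also: 0% = DMSO and 100% = reference compound high control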
The depositor's hits bear a star; / = no result shown; [ ] = remark or other dose.

SMILES	HIV Rev-RRE inh	IL1B cytotox	Measles CPE	IL1B NFkB inh	IL1B NFkB pot	FAK inh
O=C(Nc1nc(-c2nc3ccccc3s2)cs1)c1ccco1	/	/	49.1*	/	/	/
COc1ccc(CNC(=O)COC(=O)CC2CCCC2)cc1	/	/	5.0	/	/	/
O=C(Nc1ccc(F)cc1)c1ccccc1S(=O)(=O)c1ccccc1[N+](=O)[O-]	/	/	33.3	/	/	/
Cc1[nH]n(-c2ncc(-c3ccccc3)s2)c(=O)c1C(c1ccc(Cl)cc1)C(C#N)C#N (stereo not given)	/	/	16.2	/	/	/
CC1CCN(C(=O)c2scc3c2OCCO3)CC1	-2.2	-10.1	6.4	-39.5	39.5	-1.8
COc1ccc2c(c1)C1(Nc3ccccc3-c3nc4ccccc4n31)C(=O)N2C (stereo not given)	0.2	5.3	15.0	7.1	-7.1	1.0
O=C(NC(=S)Nc1ccc(S(=O)(=O)Nc2nccs2)cc1)c1ccc(F)c(F)c1	/	/	29.6*	/	/	/
CCN(CC)S(=O)(=O)c1ccc(OC)c(NC(=O)COc2ccc3c(C)cc(=O)oc3c2)c1	/	/	7.7	/	/	/
CC(=O)c1ccc(NC(=O)CN2CCN(c3ncccn3)CC2)cc1	4.6	8.4	77.6*	9.0	-9.0	1.1
COc1ccc(CC(=O)NCCc2ccc(S(N)(=O)=O)cc2)cc1	12.4	12.8	4.0	-7.3	7.3	-3.4
COc1ccc(N2CCN(CCNC(=O)c3c(C)cc(=O)oc3C)CC2)cc1	-2.5	-8.6	17.4	-15.6	15.6	0.3
CCOC(=O)C1=C(Cc2ccc(F)cc2)C(=O)c2ccccc2C1=O	-112.1	0.6	11.1	-58.7	58.7*	0.7
NC(=O)c1c(NC(=O)C2c3ccccc3Oc3ccccc32)sc2c1CCCCC2	/	/	8.8	/	/	/
O=C(c1ccc(COc2ccc(Cl)cc2)o1)N1CCN(Cc2ccc3c(c2)OCO3)CC1	0.3	-9.8	9.9	-16.9	16.9	-1.0
CNc1cc(C)nc(-n2nc(C)cc2C)n1	6.5	-17.2	4.7	-16.0	16.0	-1.9
Cc1ccc(CNC(=O)Cn2c(=O)c3sccc3n(Cc3ccc([N+](=O)[O-])cc3)c2=O)cc1	/	/	11.3	/	/	/
CCOC(=O)c1cc2c(n(-c3ccccc3)c1=O)CC(C)(C)CC2=O	3.9	-15.3	3.0	-8.8	8.8	-0.7
CCCOc1ccc(N2CC(C(=O)Nc3ccccc3C(=O)NCc3ccco3)CC2=O)cc1 (stereo not given)	10.8	2.9	6.3	-0.1	0.1	3.3
N#CC1(C#N)[C@@H](C(=O)C23CC4CC(CC(C4)C2)C3)C12CCOCC2	/	/	3.7	/	/	/
Cc1cccc(NC(NC(=O)Cc2ccccc2)C(Cl)(Cl)Cl)c1 (stereo not given)	/	/	58.0*	/	/	/
CC(C)C1C(=O)NC(=S)N1S(=O)(=O)c1ccc(C(C)(C)C)cc1 (stereo not given)	-6.7	-7.8	17.6	-11.2	11.2	-0.1
CCCN(CCC)c1nc2ccccc2n2c(C)nnc12	3.6	-37.7	44.3*	-11.7	11.7	-0.4
CCCC1C2CN(C(C)C)CC=C2C(C#N)=C(N)C1(C#N)C#N (stereo not given)	70.1*	-7.2	2.5	12.8	-12.8	11.6
Cc1ccc(-n2nnc3c(=O)n(Cc4cc(C)ccc4C)cnc32)cc1	16.3	25.9	2.3	-6.2	6.2	21.7*
Cc1ccc(-n2ncc3c(SCc4ccccc4)ncnc32)cc1	/	/	35.3*	/	/	/
SMILES	HIV Rev-RRE inh	IL1B cytotox	Measles CPE	IL1B NFkB inh	IL1B NFkB pot	FAK inh
O=C(NCc1ccccc1)c1cccc(COc2cc(Cl)ccc2Cl)c1	/	/	44.4*	/	/	/
NC(=O)c1sc2nc3c(c(-c4ccc(Cl)cc4)c2c1N)CCCC3	10.4	20.9	2.1	24.1	-24.1	-3.8
O=C(CSc1nc(-c2ccco2)cc(C(F)(F)F)n1)N1CCN(c2ccc(Cl)cc2)CC1	-0.9	17.7	69.9*	0.1	-0.1	2.2
CCCN1CCN(C(=O)c2cccc3c2C(=O)N(CCOC)C3)CC1	5.2	-6.6	44.1*	-7.2	7.2	0.5
COc1cc(/C=C/C(=O)c2c(O)cc(C)oc2=O)cc(OC)c1O	38.3*	-15.8	21.3	-19.2	19.2	-2.3
CC(C)(CO)NS(=O)(=O)c1ccc2c(c1)oc(=O)c1cc(S(=O)(=O)NC(C)(C)CO)ccc12	8.8	-9.4	61.3*	-7.8	7.8	0.8
O=C(OC1CCN(c2ncc(C(F)(F)F)cc2Cl)CC1)c1cccc(C(F)(F)F)c1	15.9	53.5	5.4	1.1	-1.1	-6.2
Nc1c(C(=O)NCc2ccc3c(c2)OCO3)nnn1-c1ccc(OC(F)(F)F)cc1	12.6	-4.6	53.9*	17.7	-17.7	-1.3
N#Cc1c(NC(=O)c2cnccn2)sc2c1CCCC2	/	/	11.2	/	/	/
Cc1nn(C)c(C)c1CN(C)S(=O)(=O)c1ccc2ccccc2c1	5.3	-10.1	47.4*	-14.9	14.9	-0.3
COc1ccc2c(c1)C1(Nc3ccccc3-c3nc4ccccc4n31)C(=O)N2 (stereo not given)	-2.2	70.9*	11.2	16.0	-16.0	-2.2
CN1CC=C2C(C#N)=C(N)C(C#N)(C#N)[C@H](c3cccs3)[C@H]2C1	58.0*	-38.8	2.3	2.5	-2.5	0.7
CC(C)CC(=O)Nc1ccc2c3c(cccc13)CC2	/	/	3.4	/	/	/
COc1ccc(Cc2nc(C(=O)Nc3ccccc3)cs2)cc1	10.0	-8.8	66.5*	4.3	-4.3	0.7
COc1ccc(N(CC(=O)Nc2cccc(C(C)=O)c2)S(C)(=O)=O)cc1OC	/	/	92.5*	/	/	/
CCn1c(CCNC(=O)c2cccs2)nnc1SCC(=O)Nc1cccc(Cl)c1	8.9	-1.7	24.0	-9.5	9.5	-2.2
Clc1c(-c2nnc3n2CCCCC3)sc2ccccc12	/	/	3.5	/	/	/
Cc1onc(-c2ccccc2Cl)c1C(=O)Nc1cc(=O)n(C)c(=O)n1C	4.8	88.8*	/	17.6	-17.6	-0.8
O=C(CSc1nnnn1-c1cccc2ccccc12)N1CCOCC1	3.3	-55.7	36.2*	-2.5	2.5	0.8
O=S(=O)(c1ccc(Oc2ccc(Br)cc2F)nc1)N1CCCCC1	21.2	-43.5	16.6	40.3*	-40.3	-4.0
COC(=O)[C@H](C)NC(=O)NC1CCCc2ccccc21 (stereo not given in full)	4.4	-2.1	56.4*	-13.5	13.5	-0.9
CCCNC(=O)[C@H](Cc1c[nH]c2ccccc12)NC(=O)c1ccccc1Cl	/	/	31.5*	/	/	/
O=C1OC(/C=C/c2ccc(Cl)cc2Cl)=NC/1=C\c1cccs1	/	/	32.8	/	/	/
CN1CCN(NC(=O)c2ccc(Br)c(S(=O)(=O)N3CCOCC3)c2)CC1	/	/	12.8	/	/	/
CCCN1Cc2cccc(C(=O)N3CCN(c4ccc(F)cc4)CC3)c2C1=O	2.6	-10.7	7.7	-3.1	-5.9	1.2
CCN(CC)S(=O)(=O)c1ccc2[nH]c(=O)cc(C(=O)Nc3ccc(C)c(S(=O)(=O)N(CC)CC)c3)c2c1	/	/	4.2	/	/	/
O=C(CCc1ccccc1)Nc1cc(Cl)ccc1O	-2.8	-75.0	36.4*	-16.9	16.9	2.9
N#Cc1c(N)sc2c1CCN(CCc1ccccc1)C2	65.2*	-21.5	9.4	-11.5	11.5	6.4
CS(=O)(=O)NCC(c1ccco1)N1CCN(c2ccc(F)cc2)CC1 (stereo not given)	/	/	63.0*	/	/	/
